Measured values from different studies.
Protocols differ between the studies behind these lines.
ABL1 non-phosphorylated: Tyrosine-protein kinase ABL1, non-phosphorylated (ABL1, Homo sapiens, UniProt P00519)
ABL1: Tyrosine-protein kinase ABL1 (ABL1, Homo sapiens, UniProt P00519)
ABL1 phosphorylated: Tyrosine-protein kinase ABL1, phosphorylated (ABL1, Homo sapiens, UniProt P00519)

The remaining binding of `COc1ccc2[nH]c3c4[nH]c5ccc(OC)cc5c4c4c(c3c2c1)C(=O)NC4=O` is reported as 84% (Tyrosine-protein kinase ABL1 (ABL1, Homo sapiens, UniProt P00519, F317L); binding; 1 µM).
`CO[C@@H]1[C@H](N(C)C(=O)c2ccccc2)C[C@H]2O[C@]1(C)n1c3ccccc3c3c4c(c5c6ccccc6n2c5c31)C(=O)NC4` gave an inhibition of 0% (Tyrosine-protein kinase ABL1, non-phosphorylated (ABL1, Homo sapiens, UniProt P00519, Q252H); enzyme activity; inhibitor; 1 µM).
`CCCCC(=O)Nc1ccc(-c2ccc3ncn(CCC)c(=O)c3c2)cn1` has a remaining binding of 85% (ABL1 non-phosphorylated; binding; competition with immobilised ligand; 0.5 µM).
`Cc1ccc(NC(=O)c2ccnc(C(F)(F)F)c2)cc1-c1cc(OCCO)nc(N2CCOCC2)c1` gave a remaining binding of 100% (Tyrosine-protein kinase ABL1 (ABL1, Homo sapiens, UniProt P00519, M351T); binding; 1 µM).
For `COc1ccc2oc(-c3ccc4nc(N)oc4c3)c/c(=N\c3ccccc3NC(=O)CCN)c2c1`, the remaining binding was 102% (ABL1; binding; 1 µM).
`C=CC(=O)N1CCC([C@@H]2CCNc3c(C(N)=O)c(-c4ccc(Oc5ccccc5)cc4)nn32)CC1` gave an inhibition of 5% (Tyrosine-protein kinase ABL1, non-phosphorylated (ABL1, Homo sapiens, UniProt P00519, H396P); enzyme activity; inhibitor; 1 µM).
With `C[C@H]1CC[C@H](n2c3cnccc3c3cnc(Nc4ccc5c(n4)CCN(C(=O)CO)C5)nc32)CC1` the remaining binding was 56% (ABL1 non-phosphorylated; binding; competition with immobilised ligand; 1 µM).
`N#Cc1ccc(NC(=O)Nc2ccccc2)cc1` gave a remaining binding of 92% (Tyrosine-protein kinase ABL1, phosphorylated (ABL1, Homo sapiens, UniProt P00519, E255K); cell-free assay; competition with immobilised ligand; 25 µM).
`CC#CC(=O)N1CCC[C@H]1c1nc(-c2ccc(C(=O)Nc3ccccn3)cc2)c2c(N)nccn12` gave an inhibition of 22% (Tyrosine-protein kinase ABL1, phosphorylated (ABL1, Homo sapiens, UniProt P00519, Y253F); enzyme activity; inhibitor; 1 µM).
`CN1CCN(C(=O)c2ccc(NC(=O)Nc3ccc(N(C)c4ccnc(Nc5ccc(CS(C)(=O)=O)cc5)n4)cc3)cc2)CC1` gave a remaining binding of 30% (ABL1 phosphorylated; binding; competition with immobilised ligand; 1 µM).
With `C1=C/COCc2cc(ccc2OCCN2CCCC2)Nc2nccc(n2)-c2cccc(c2)COC/1` the remaining binding was 27% (ABL1 phosphorylated; binding; 0.1 µM).
`[2H]c1cc(C)c(NC(=O)c2cnc(Nc3cc(N4CCCCC4)nc(C)n3)s2)c(Cl)c1` has an inhibition of greater than 50% (ABL1; enzyme activity; inhibitor; 100 pM).
